Experimental data pooled from the literature.

The solubility of `CC[C@H](C)[C@H](NC(C)=O)C(=O)N[C@H]1CSSC[C@@H](C(=O)N[C@H](C(N)=O)[C@@H](C)O)NC(=O)[C@H](CCCNC(=N)N)NC(=O)[C@H](Cc2cnc[nH]2)NC(=O)[C@H](Cc2cccc3ccccc23)NC(=O)CNC(=O)[C@H](Cc2c[nH]c3ccccc23)NC(=O)[C@H](CC(=O)O)NC(=O)[C@H](CCC(N)=O)NC(=O)[C@H](Cc2c[nH]c3ccccc23)NC(=O)[C@H](C(C)C)NC1=O` is reported as 150 µg/mL (PBS; pH 7.4).
`CCc1cc(OC)cc2c(/C=N/NC(=N)NCCc3ccc(C#N)cc3)c[nH]c12` gave a solubility of 55.5 µM (PBS; 2 h; pH 7.4).
For `C#Cc1ccc2c(c1)C(c1ccccn1)=NCc1c(-c3cnco3)ncn1-2.Cl`, the solubility was 5560 µg/mL (water; 24 h; 25 °C).
For `COc1cc([C@@H]2c3cc4c(cc3[C@H](O)[C@H]3COC(=O)[C@H]23)OCO4)cc(OC)c1OC`, the solubility was 2200 µg/mL (water).
`C=CC[C@@]1(C)NC(=O)CNC(=O)[C@H](Cc2c[nH]c3ccccc23)NC(=O)[C@H](CC(=O)O)NC(=O)[C@H](CCC(N)=O)NC(=O)[C@H](Cc2c[nH]c3ccccc23)NC(=O)[C@H](C(C)C)NC(=O)[C@@H](NC(=O)[C@@H](NC(C)=O)[C@@H](C)CC)CSSC[C@@H](C(=O)N[C@H](C(N)=O)[C@@H](C)O)NC(=O)[C@H](CCCNC(=N)N)NC(=O)[C@H](Cc2c[nH]cn2)NC1=O` gave a solubility of 3350 µg/mL (PBS; pH 7.4).
The solubility of `CC[C@H](C)[C@H](NC(=O)[C@H](Cc1ccccc1)NC(=O)[C@H](Cc1ccc(O)cc1)NC(=O)[C@@H]1CCCN1C(=O)[C@@H](N)Cc1ccc(O)cc1)C(=O)N1CCC[C@H]1C(=O)N[C@@H](C)C(=O)NCC(=O)N[C@H](CCCCN)C(=O)NCC(=O)N[C@@H](CCC(=O)O)C(=O)N[C@H](C(=O)N[C@@H](CC(N)=O)C(=O)N[C@@H](CC(C)C)[C@@H](O)CC(=O)N[C@H](C(=O)N[C@@H](C)C(=O)N[C@@H](CCC(=O)O)C(=O)N1CCC[C@@H]1C(=O)N[C@@H](CCCCNC(=O)CCC(=O)O[C@H]1CC[C@@]2(C)C(=CC[C@H]3[C@@H]4CC[C@H]([C@H](C)CCCC(C)C)[C@@]4(C)CC[C@@H]32)C1)C(N)=O)C(C)C)C(C)C` is reported as over 2450 µg/mL (aqueous buffer; pH 6.5).
`CC[C@H](C)[C@H](NC(=O)[C@H](CO)NC(=O)[C@H](CCCNC(=N)N)NC(C)=O)C(=O)N[C@H]1CSSC[C@@H](C(=O)N[C@H](C(N)=O)[C@@H](C)O)NC(=O)[C@H](CCCNC(=N)N)NC(=O)[C@H](Cc2c[nH]cn2)NC(=O)[C@H](Cc2cccc3ccccc23)NC(=O)CNC(=O)[C@H](Cc2c[nH]c3ccccc23)NC(=O)[C@H](CC(=O)O)NC(=O)[C@H](CCC(N)=O)NC(=O)[C@H](Cc2cccc3ccccc23)NC(=O)[C@H](C(C)C)NC1=O` has a solubility of 200 µg/mL (PBS; pH 7.4).
The solubility of `O=C1C=C(N(Cc2ccc(Cl)nc2)CC(F)F)CO1` is reported as 3000 µg/mL (water; pH 7).
`CC[C@H](C)[C@H](NC(C)=O)C(=O)N[C@H]1CSSC[C@@H](C(=O)N[C@H](C(N)=O)[C@@H](C)O)NC(=O)[C@H](CCCNC(=N)N)NC(=O)[C@H](Cc2c[nH]cn2)NC(=O)[C@](C)(CC)NC(=O)CNC(=O)[C@H](Cc2c[nH]c3ccccc23)NC(=O)[C@H](CC(=O)O)NC(=O)[C@H](CCC(N)=O)NC(=O)[C@H](Cc2c[nH]c3ccccc23)NC(=O)[C@H](C(C)C)NC1=O` has a solubility of 3470 µg/mL (PBS; pH 7.4).
`O=c1[nH]c2ccccc2n1CCCN1CCC(n2c(=O)[nH]c3cc(Cl)ccc32)CC1` gave a solubility of 135 µg/mL (FaSSIF; 24 h; pH 7.4; 37 °C).
`COc1ccc(NC(=O)N2CCCCN3[C@H](CN(C)C)[C@H](c4ccc(C#Cc5ccccc5)cc4)[C@@H]3C2)cc1` has a solubility of 33 µM (aqueous buffer; pH 7).
The solubility of `COc1ccc2c(c1)NC(=O)CN2c1nc(C)nc2c1CCC2` is reported as 26.4 µg/mL (aqueous buffer; pH 7.4).
With `CC(/C=C/[C@@H]1C[C@]2(CO2)CC(C)(C)O1)=C\C[C@H]1OC[C@@H](NC(=O)/C=C\[C@H](C)OC(=O)C(C)(C)C)CO1` the solubility was over 10 µM (HPLC; PBS).
For `Clc1ccc(CSc2nnc(-c3ccccn3)n2Cc2ccco2)cc1Cl`, the solubility was under 0.1 µg/mL (aqueous buffer; pH 5).
